Assay results taken from ChEMBL document CHEMBL4017544 (J Med Chem, 2017).
In brackets after ≈: the same amount, converted by molar mass. Activity calls are given as the source filed them. The rule behind the calls is not given here.

Legend:
[1] = molecular target: T1, Inhibitor of nuclear factor kappa-B kinase subunit beta (Homo sapiens) (UniProt O14920); experiment: Inhibition of IKKbeta (unknown origin) transfected in HEK293 cells assessed as reduction in TNFalpha-induced upregulation of COX2 mRNA expression at 200 to 1000 nM administered 6 hrs after TNFalpha stimulation measured for 24 hrs by quantitative RT-PCR analysis; assay type: cell-based
T1 sequence (whole entry): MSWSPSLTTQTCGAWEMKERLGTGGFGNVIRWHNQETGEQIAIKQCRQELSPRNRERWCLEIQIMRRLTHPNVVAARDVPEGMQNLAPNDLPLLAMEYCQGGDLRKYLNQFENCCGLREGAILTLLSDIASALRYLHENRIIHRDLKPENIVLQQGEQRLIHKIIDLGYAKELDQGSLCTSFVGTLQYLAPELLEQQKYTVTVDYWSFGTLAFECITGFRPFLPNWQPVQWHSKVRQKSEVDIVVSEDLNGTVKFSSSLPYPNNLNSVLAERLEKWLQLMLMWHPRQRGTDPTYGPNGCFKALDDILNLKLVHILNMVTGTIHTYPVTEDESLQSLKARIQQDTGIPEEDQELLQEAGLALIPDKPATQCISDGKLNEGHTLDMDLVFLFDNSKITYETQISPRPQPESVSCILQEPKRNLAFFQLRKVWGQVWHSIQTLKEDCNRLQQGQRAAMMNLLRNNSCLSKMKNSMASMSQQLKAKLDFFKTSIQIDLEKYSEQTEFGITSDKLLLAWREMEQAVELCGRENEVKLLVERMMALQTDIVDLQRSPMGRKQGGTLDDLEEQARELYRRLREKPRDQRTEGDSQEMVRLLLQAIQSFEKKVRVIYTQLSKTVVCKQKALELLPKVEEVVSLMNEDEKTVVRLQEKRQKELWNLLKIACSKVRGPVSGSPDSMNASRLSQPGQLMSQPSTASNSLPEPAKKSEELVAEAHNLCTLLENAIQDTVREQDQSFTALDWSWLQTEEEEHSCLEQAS
How it was run: (§1)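 HEK293 cells pretreated with TNF-α (10 ng/mL) for 6 h, then given compound at 200 or 1000 nM for 24 h, in triplicate; iNOS, COX2 and MCP-1 mRNA relative to GAPDH by quantitative RT-PCR, 2−ΔΔCt method; mean ± SD from three experiments.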

[2] = molecular target: Kelch-like ECH-associated protein 1 (Homo sapiens) (UniProt Q14145); experiment: Inhibition of Keap1/Nrf2 (unknown origin) interaction transfected in HEK293 cells assessed as upregulation of NQO1 mRNA expression at 200 to 1000 nM after 48 hrs by quantitative RT-PCR analysis; assay type: cell-based
Kelch-like ECH-associated protein 1 (Homo sapiens), sequence (Q14145 whole entry): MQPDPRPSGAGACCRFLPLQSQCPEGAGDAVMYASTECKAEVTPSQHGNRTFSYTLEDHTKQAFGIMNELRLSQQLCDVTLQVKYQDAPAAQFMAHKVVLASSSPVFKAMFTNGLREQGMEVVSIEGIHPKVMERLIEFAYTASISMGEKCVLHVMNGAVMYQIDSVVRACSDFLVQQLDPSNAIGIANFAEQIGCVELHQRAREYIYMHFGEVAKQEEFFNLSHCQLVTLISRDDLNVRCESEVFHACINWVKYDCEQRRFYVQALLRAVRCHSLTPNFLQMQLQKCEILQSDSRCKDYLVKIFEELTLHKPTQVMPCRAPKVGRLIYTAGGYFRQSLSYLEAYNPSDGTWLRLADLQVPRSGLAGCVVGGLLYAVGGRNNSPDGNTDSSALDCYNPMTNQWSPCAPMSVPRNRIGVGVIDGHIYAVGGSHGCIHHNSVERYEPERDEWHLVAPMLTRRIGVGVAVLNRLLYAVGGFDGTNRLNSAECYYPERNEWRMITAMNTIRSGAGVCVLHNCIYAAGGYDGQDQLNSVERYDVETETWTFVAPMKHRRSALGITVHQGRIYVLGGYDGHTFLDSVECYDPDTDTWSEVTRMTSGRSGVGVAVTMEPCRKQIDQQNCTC
How it was run: (§2)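 HEK293 cells (ATCC; high-glucose DMEM, 10% FBS) were treated in triplicate for 48 h. For the reporter read-out, cells were transfected with an ARE-dependent luciferase plasmid and luciferase activity was measured. For mRNA, total RNA was extracted with TRIzol and reverse transcribed, and target transcripts were quantified by qRT-PCR relative to GAPDH using the 2−ΔΔCt method. Three independent experiments, mean ± SD.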

H9c2 = experiment: Cytotoxicity against rat H9c2 cells assessed as reduction in cell viability after 24 hrs by MTT assay; assay type: cell-based; settings: H9c2, 24 h
How it was run: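 HEK293 or H9C2 cells grown in high-glucose DMEM with 10% FBS, exposed to compound for 24 h; viability by MTT, IC50 calculated.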

[3] = molecular target: T1, Inhibitor of nuclear factor kappa-B kinase subunit beta (Homo sapiens); experiment: Inhibition of IKKbeta (unknown origin) transfected in HEK293 cells assessed as reduction in TNFalpha-induced upregulation of MCP1 mRNA expression at 200 to 1000 nM administered 6 hrs after TNFalpha stimulation measured for 24 hrs by quantitative RT-PCR method
[4] = molecular target: T1, Inhibitor of nuclear factor kappa-B kinase subunit beta (Homo sapiens); experiment: Inhibition of IKKbeta (unknown origin) transfected in HEK293 cells assessed as reduction in TNFalpha-induced upregulation of COX2 protein expression at 200 to 1000 nM administered 6 hrs after TNFalpha stimulation measured for 24 hrs by Western blot method; assay type: cell-based
How it was run: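 HEK293 cells pretreated with TNF-α (10 ng/mL) for 6 h, then given compound at 200 or 1000 nM for 24 h, in triplicate; nuclear and cytosolic p65, iNOS and COX2 protein by western blot; mean ± SD from three experiments.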

[5] = molecular target: T1, Inhibitor of nuclear factor kappa-B kinase subunit beta (Homo sapiens); experiment: Inhibition of IKKbeta (unknown origin) transfected in HEK293 cells assessed as TNFalpha-induced NFkappaB activation at 200 to 1000 nM administered 6 hrs after TNFalpha stimulation measured for 24 hrs by NFkappaB-driven luciferase reporter gene assay; assay type: cell-based
How it was run: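 HEK293 cells transfected with an NF-κB-driven luciferase reporter, stimulated with TNF-α and treated in triplicate; luciferase read with a dual-luciferase system.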

[6] = Acute toxicity in ip dosed ICR mouse assessed as lethality administered daily for 7 days; assay type: organism-based; settings: in vivo
How it was run: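 Intraperitoneal dosing of ICR mice once daily for 7 days, with top doses up to 600 or 1000 mg/kg depending on the compound. Lethality was recorded and expressed as an LD50 (mg/kg).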

[7] = molecular target: Kelch-like ECH-associated protein 1 (Homo sapiens) (UniProt Q14145); experiment: Inhibition of Keap1/Nrf2 (unknown origin) interaction transfected in HEK293 cells assessed as activation of Nrf2 at 200 to 1000 nM after 48 hrs by ARE-driven luciferase reporter gene assay; assay type: cell-based; how it was run: as §2
[8] = Cmax in Sprague-Dawley rat at 10 mg/kg, iv measured up to 24 hrs by LC-MS/MS analysis; assay type: ADME, organism-based; set-up: dose 10 mg/kg, route intravenous; settings: in vivo
How it was run: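 Rats dosed intravenously at 10 mg/kg; blood drawn from suborbital vein at 0, 2, 5, 15, 30, 60 min and 1.5, 2, 4, 6, 8, 12, 24 h; plasma levels by LC-MS/MS; parameters from concentration–time profiles, mean ± SD, n = 3.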

HEK293 = experiment: Effect on Nfr2 mRNA expression in HEK293 cells harboring Keap1 at 200 to 1000 nM after 48 hrs by quantitative RT-PCR analysis; assay type: functional, cell-based; settings: Homo sapiens
How it was run: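 HEK293 cells treated in triplicate at 200 or 1000 nM for 48 h; Nrf2 mRNA relative to GAPDH by quantitative RT-PCR using the 2−ΔΔCt method; mean ± SD from three experiments.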

[9] = molecular target: T1, Inhibitor of nuclear factor kappa-B kinase subunit beta (Homo sapiens); experiment: Inhibition of IKKbeta (unknown origin) transfected in HEK293 cells assessed as reduction in TNFalpha-induced upregulation of iNOS mRNA expression at 200 to 1000 nM administered 6 hrs after TNFalpha stimulation measured for 24 hrs by quantitative RT-PCR analysis; assay type: cell-based; how it was run: as §1
[10] = Solubility of compound in saline containing 1% 1,3-propylene glycol/ 1% Tween 80 at 100 uM at pH 7.4 by HPLC analysis; assay type: physicochemical
How it was run: (§3)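 Solubility was determined by an established HPLC method, in saline alone or in saline containing 1% 1,3-propylene glycol and 1% Tween 80.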

[11] = Solubility of compound in saline at 100 uM at pH 7.4 by HPLC analysis; assay type: physicochemical; how it was run: as §3
[12] = molecular target: T1, Inhibitor of nuclear factor kappa-B kinase subunit beta (Homo sapiens); experiment: Inhibition of IKKbeta (unknown origin) transfected in HEK293 cells assessed as reduction in TNFalpha-induced upregulation of MCP1 mRNA expression at 200 to 1000 nM administered 6 hrs after TNFalpha stimulation measured for 24 hrs by quantitative RT-PCR analysis; assay type: cell-based; how it was run: as §1

SMILES	inhibition [1]	inhibition [2]	IC50 (H9c2) [µM]	inhibition [3]	inhibition [4]	inhibition [5]	LD50 at 168 h [6] [mg/kg]	inhibition [7]	Cmax [8] [ng/mL]	Activity (HEK293)	inhibition [9]	solubility at 100 µM ([10]; saline containing 1% 1,3-propylene glycol/1% Tween 80, pH 7.4) [µg/mL]	solubility at 100 µM ([11]; saline, pH 7.4) [µg/mL]	inhibition [12]	solubility ([10]; buffer, pH 7.4, 100 µM)	solubility ([11]; buffer, pH 7.4, 100 µM)
COC(=O)[C@@H](N)CCC(=O)Nc1ccc(COC2=C(C#N)[C@H](O)[C@]3(C)C4=CC(=O)[C@@H]5[C@@H]6CC(C)(C)CC[C@]6(C(=O)OC)CC[C@@]5(C)[C@]4(C)CC[C@H]3C2(C)C)cc1	Active	Active	112	Active	Active	Active	886	Active	3020	inactive	Active	12200 (≈ 15.8 mM)	8.9 (≈ 0.0115 mM)	Active		
COC(=O)[C@]12CCC(C)(C)C[C@H]1[C@H]1C(=O)C=C3[C@@]4(C)C=C(C#N)C(=O)C(C)(C)[C@@H]4CC[C@@]3(C)[C@]1(C)CC2 [BARDOXOLONE METHYL]	Active	Active	5.2	Active	Active	Active	425	Active	5020	inactive	Active			Active	Insoluble	Insoluble
